Source: ChEMBL document CHEMBL3872205, “Design, synthesis and evaluation of novel potent angiotensin II receptor 1 antagonists” (Eur J Med Chem, 2016)

What was measured:
[1] = Toxicity in ICR mouse assessed as mortality at 1200 mg/kg, ig after 2 weeks; assay type: organism-based; settings: in vivo, po
[2] = MRT (0 to 72 hrs) in Wistar rat plasma at 15 mg/kg, po by HPLC analysis; assay type: ADME, organism-based
Method in brief: (§1)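 Male Wistar rats (180 ± 20 g), 6 per dose group, each given a single oral dose. Blood was drawn by retro-orbital puncture into heparin at predose and at 0.5, 1, 2, 4, 6, 8, 12, 24, 48 and 72 h, then spun at 4000 × g and 4 °C. Plasma with internal standard was acetonitrile-precipitated, filtered and run on reverse-phase C18 HPLC (0.02 mol/L KH2PO4 55% / acetonitrile 45%, 1.0 mL/min). Calibration standards were 0.1–10 µg/mL, fitted by peak-height ratio with 1/conc² weighting.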

[3] = MRT (0 to 72 hrs) in Wistar rat liver at 10 mg/kg, po by HPLC analysis; assay type: ADME, organism-based
Method in brief: (§2)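 Tissue distribution in male Wistar rats given oral 10, 15 or 30 mg/kg; heart, liver, spleen, lung, kidney and brain collected predose and 0.5–72 h post-dose (n = 6 per time). Tissue rinsed in saline, homogenised 0.25 g/1 mL saline, methanol extraction, dried under nitrogen, reconstituted in methanol. Analysis by reverse-phase C18 HPLC, acetonitrile/water 60:40, 1.0 mL/min, ambient temperature.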

[4] = Tmax in Wistar rat spleen at 30 mg/kg, po by HPLC analysis; assay type: ADME, organism-based
[5] = AUC (0 to 72 hrs) in Wistar rat brain at 30 mg/kg, po by HPLC analysis; assay type: ADME, organism-based; parameters: dose 30 mg/kg, time < 72 hr, route oral
Method in brief: (§3)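 Wistar rats (180 ± 20 g) were dosed orally at 10, 15 or 30 mg/kg. Heart, liver, spleen, lung, kidney and brain were collected at 0–72 h (n = 6 per point). Tissue was rinsed, blotted and homogenized in saline (0.25 g/1 mL), then spun at 10,000 × g. Supernatant was methanol-extracted, dried under nitrogen at 50 °C, reconstituted in methanol and run on C18 HPLC (acetonitrile 60%/water 40%, 1.0 mL/min).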

[6] = MRT (0 to 72 hrs) in Wistar rat plasma at 30 mg/kg, po by HPLC analysis; assay type: ADME, organism-based; method in brief: as §1
[7] = Toxicity in ICR mouse assessed as mortality at 2929.69 mg/kg, ig after 2 weeks; assay type: organism-based; settings: in vivo, po
[8] = Toxicity in ICR mouse assessed as mortality at 2343.75 mg/kg, ig after 2 weeks; assay type: organism-based; settings: in vivo, po
[9] = AUC (0 to infinity) in Wistar rat liver at 30 mg/kg, po by HPLC analysis; assay type: ADME, organism-based; parameters: dose 30 mg/kg, time infinity, route oral; method in brief: as §3
[10] = Tmax in Wistar rat brain at 15 mg/kg, po by HPLC analysis; assay type: ADME, organism-based
Method in brief: (§4)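 Male Wistar rats (180 ± 20 g) received a single oral dose of 10, 15 or 30 mg/kg. Tissues were collected at 0, 0.5, 1, 2, 4, 6, 8, 12, 24, 48 and 72 h (n = 6 per point). Samples of 0.25 g were rinsed, then homogenized in saline (0.25 g/1 mL) and centrifuged at 10,000 × g. Supernatant was methanol-extracted, dried under nitrogen at 50 °C and reconstituted in methanol. Analysis was by C18 HPLC (acetonitrile 60% / water 40%, 1.0 mL/min).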

[11] = Toxicity in ICR mouse assessed as mortality at 1500 mg/kg, ig after 2 weeks; assay type: organism-based; settings: in vivo, po
[12] = Half life in Wistar rat brain at 10 mg/kg, po by HPLC analysis; assay type: ADME, organism-based; method in brief: as §2
[13] = AUC (0 to infinity) in Wistar rat brain at 30 mg/kg, po by HPLC analysis; assay type: ADME, organism-based; parameters: dose 30 mg/kg, route oral, time infinity; method in brief: as §3
[14] = AUC (0 to 72 hrs) in Wistar rat kidney at 15 mg/kg, po by HPLC analysis; assay type: ADME, organism-based; parameters: dose 15 mg/kg, time < 72 hr, route oral; method in brief: as §3
[15] = MRT (0 to infinity) in Wistar rat spleen at 10 mg/kg, po by HPLC analysis; assay type: ADME, organism-based; method in brief: as §4
Mus musculus = assay: Toxicity in ICR mouse assessed as untoward reaction at 1200 mg/kg, po after 2 weeks; assay type: organism-based; settings: in vivo, 336 h
[16] = AUC (0 to 72 hrs) in Wistar rat Heart at 15 mg/kg, po by HPLC analysis; assay type: ADME, organism-based; parameters: time < 72 hr, dose 15 mg/kg, route oral; method in brief: as §3
[17] = AUC (0 to 72 hrs) in Wistar rat plasma at 30 mg/kg, po by HPLC analysis; assay type: ADME, organism-based; parameters: time < 72 hr, dose 30 mg/kg, route oral
Method in brief: (§5)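 Male Wistar rats (180 ± 20 g, n = 6 per group) got one oral dose. Heparinized blood was taken by retro-orbital puncture before dosing and at 0.5–72 h. Plasma was spun at 4000 × g, 4 °C, 10 min, spiked with internal standard and protein-precipitated with acetonitrile. Analysis was reverse-phase C18 HPLC (0.02 mol/L KH2PO4 55%/acetonitrile 45%, 1.0 mL/min). Calibration used 0.1–10 µg/mL, peak-height ratio, weighting concentration^-2.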

[18] = Tmax in Wistar rat kidney at 15 mg/kg, po by HPLC analysis; assay type: ADME, organism-based; method in brief: as §4
[19] = MRT (0 to 72 hrs) in Wistar rat Heart at 30 mg/kg, po by HPLC analysis; assay type: ADME, organism-based; method in brief: as §2
[20] = Cmax in Wistar rat spleen at 15 mg/kg, po by HPLC analysis; assay type: ADME, organism-based; parameters: dose 15 mg/kg, route oral; method in brief: as §2
[21] = AUC (0 to 72 hrs) in Wistar rat liver at 30 mg/kg, po by HPLC analysis; assay type: ADME, organism-based; parameters: time < 72 hr, dose 30 mg/kg, route oral; method in brief: as §3
[22] = AUC (0 to 72 hrs) in Wistar rat kidney at 30 mg/kg, po by HPLC analysis; assay type: ADME, organism-based; parameters: time < 72 hr, dose 30 mg/kg, route oral; method in brief: as §3
[23] = Cmax in Wistar rat plasma at 15 mg/kg, po by HPLC analysis; assay type: ADME, organism-based; parameters: dose 15 mg/kg, route oral
[24] = Tmax in Wistar rat Heart at 10 mg/kg, po by HPLC analysis; assay type: ADME, organism-based; method in brief: as §4
[25] = Half life in Wistar rat spleen at 10 mg/kg, po by HPLC analysis; assay type: ADME, organism-based; method in brief: as §2
[26] = Tmax in Wistar rat kidney at 30 mg/kg, po by HPLC analysis; assay type: ADME, organism-based; method in brief: as §4
[27] = Tmax in Wistar rat brain at 10 mg/kg, po by HPLC analysis; assay type: ADME, organism-based; method in brief: as §4
[28] = MRT (0 to 72 hrs) in Wistar rat lung at 15 mg/kg, po by HPLC analysis; assay type: ADME, organism-based; method in brief: as §4
[29] = AUC (0 to 72 hrs) in Wistar rat plasma at 10 mg/kg, po by HPLC analysis; assay type: ADME, organism-based; parameters: time < 72 hr, dose 10 mg/kg, route oral; method in brief: as §5
[30] = Half life in Wistar rat kidney at 10 mg/kg, po by HPLC analysis; assay type: ADME, organism-based; method in brief: as §2
[31] = AUC (0 to 72 hrs) in Wistar rat spleen at 30 mg/kg, po by HPLC analysis; assay type: ADME, organism-based; parameters: dose 30 mg/kg, time < 72 hr, route oral; method in brief: as §3
[32] = Half life in Wistar rat liver at 30 mg/kg, po by HPLC analysis; assay type: ADME, organism-based; method in brief: as §2
[33] = Half life in Wistar rat lung at 15 mg/kg, po by HPLC analysis; assay type: ADME, organism-based; method in brief: as §2
[34] = Half life in Wistar rat brain at 30 mg/kg, po by HPLC analysis; assay type: ADME, organism-based; method in brief: as §2
[35] = AUC (0 to infinity) in Wistar rat kidney at 15 mg/kg, po by HPLC analysis; assay type: ADME, organism-based; parameters: dose 15 mg/kg, time infinity, route oral; method in brief: as §3

CCCCC1=NC2(CCCC2)C(=O)N1Cc1ccc2c(ccn2-c2ccccc2-c2nnn[nH]2)c1
mortality at 336 h [1]: 0%
MRT last [2]: 10.2 h
MRT last [3]: 4.93 h
Tmax [4]: 2 h
AUC(0-t) at 72 h [5]: 1790 ng·h/mL
MRT last [6]: 12.9 h
mortality at 336 h [7]: 100%
mortality at 336 h [8]: 80%
AUC(0-inf) [9]: 15600 ng·h/mL
Tmax [10]: 4.83 h
mortality at 336 h [11]: 50%
half-life [12]: 2.73 h
AUC(0-inf) [13]: 1790 ng·h/mL
AUC(0-t) at 72 h [14]: 5730 ng·h/mL
MRT inf [15]: 30.4 h
Activity (Mus musculus): Non-Toxic
AUC(0-t) at 72 h [16]: 5840 ng·h/mL
AUC(0-t) at 72 h [17]: 89500 ng·h/mL
Tmax [18]: 2.33 h
MRT last [19]: 16.2 h
Cmax [20]: 2360 ng/mL
AUC(0-t) at 72 h [21]: 14500 ng·h/mL
AUC(0-t) at 72 h [22]: 22400 ng·h/mL
Cmax [23]: 2950 ng/mL
Tmax [24]: 4 h
half-life [25]: 17.9 h
Tmax [26]: 2 h
Tmax [27]: 6.67 h
MRT last [28]: 6.64 h
AUC(0-t) at 72 h [29]: 6110 ng·h/mL
half-life [30]: 26.9 h
AUC(0-t) at 72 h [31]: 18900 ng·h/mL
half-life [32]: 2.12 h
half-life [33]: 2.46 h
half-life [34]: 2.99 h
AUC(0-inf) [35]: 7690 ng·h/mL
